Screening data as filed in PubChem BioAssay.
Calb biofilm kill: kills Candida albicans biofilms; 0.14% of 85,000 active; inhibition, % at 6 µM; AID 834; C. albicans biofilm + clotrimazole, Alamar Blue;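 active = inhibition above 20%; inactive = inhibition below 20%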;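 also: preformed 24 hr biofilms exposed to compound for 48 hr; 0% = biofilm without compound and 100% = blank killed by clotrimazole plus chlorhexidine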
PostGolgi yeast: growth inhibition of a yeast mutant, post-Golgi transport screen. post-Golgi transport phenotypic cell assay. inhibition, % at 10 µM. 0.9% of 98,000 active;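 also: yeast cells grown in 1536-well plates; yeast grown about 18 h at 30C before absorbance read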
PostGolgi ctrl: growth of the yeast control strain, post-Golgi counter-screen; efflux-deficient yeast background strain, growth absorbance A615, 16 h; inhibition, % at 10 µM; 5% of 98,000 active
Pyk2 oligo antag: Pyk2 (human) oligomerization antagonism. Q293 cells, Pyk2 FERM NanoBiT luminescence; stronger effect = lower value. z-score (the deposit names both 25 µM and 10 µM). 0.83% of 99,000 active. AID 1347419;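 active = Z-score of -3 or lower, scaled per plate to the spread of control and sample wells; inactive = z-score above -3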;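 also: negative z-score means lost luminescence so less FERM oligomerization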
FAK inh: inhibitors of human focal adhesion kinase | biochemical FAK kinase activity assay | Q05397 | inhibition, %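 (tested at 7 µM)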 | 0.84% of 97,000 active | AID 727; in the data active = inhibition above about 19%;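 also: 0% = DMSO and 100% = reference compound high control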
tolC growth inh: E. coli tolC mutant growth inhibition; E. coli BW25113 tolC mutant growth, OD615; 2.2% of 65,000 active; growth inhibition, % at 10 µM (by protocol);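 active = growth inhibition at or above a cutoff equal to the mean over every tested compound plus 3 SD, cut at about 60% in these data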;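 also: growth measured after 20 h incubation at 37 °C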
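Test system: tolC-deleted E. coli BW25113; medium: LB with kanamycin 50 µg/mL; compound: single-point testing at 10 µM; incubation: 20 h compound exposure of bacteria at 37 °C; signal: OD at 615 nm; evaluation: growth inhibition in percent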
An asterisk follows results filed as active. A selection: hits, their analogues and other compounds. The true share with any hit is near 6.9%. Rule as the data show it, unless noted: active = inhibition above about 30%; inactive = the rest.

For COc1ccccc1CN1C(=O)CN(C2CCCCCC2)C(=O)C1c1ccc(F)cc1 (centres undefined) the results were Calb biofilm kill 8, PostGolgi yeast -1, PostGolgi ctrl 49*, Pyk2 oligo antag -2.5 and FAK inh -3.
C=CCSc1nnc(-c2cc(Br)ccc2N)c(=O)[nH]1 was read as Calb biofilm kill 4, PostGolgi yeast 7, PostGolgi ctrl 4, FAK inh -2 and tolC growth inh 12.
For CCOc1cc(CNc2cccc3ccccc23)cc(Br)c1OCC(=O)NC(C)(C)C the results were PostGolgi yeast -1, PostGolgi ctrl 3, Pyk2 oligo antag -3.7* and FAK inh -3.
Screening COc1ccc(-c2oc(NC(C)=O)c(C#N)c2-c2ccc(OC)cc2)cc1 returned Calb biofilm kill 7, PostGolgi yeast -6, PostGolgi ctrl 7, Pyk2 oligo antag -0.92 and FAK inh 2.
Screening c1ccc(CCc2ccccc2-c2nc(-c3cccnc3)no2)cc1 returned Calb biofilm kill 6, PostGolgi yeast 9, PostGolgi ctrl 27, Pyk2 oligo antag -1.3, FAK inh 1 and tolC growth inh 73*.
Cc1nn(-c2ccccc2)c2c1C1(C(=O)Nc3ccccc31)N1C(=N2)Sc2ccccc21 (centres undefined) was read as Calb biofilm kill 5, PostGolgi yeast 9, PostGolgi ctrl 12, Pyk2 oligo antag -4.2*, FAK inh -2 and tolC growth inh 41.
Clc1ccccc1OCc1nnc(-c2ccccc2Br)o1 was read as Calb biofilm kill 0, PostGolgi yeast 8, PostGolgi ctrl 14, Pyk2 oligo antag -1.2, FAK inh 1 and tolC growth inh 72*.
O=C1CCCC2=C1C(c1ccc(Cl)cc1)N1C(=O)CCSC1=N2 (centres undefined) was read as Calb biofilm kill 10, Pyk2 oligo antag -0.39 and FAK inh 1.
Screening O=C(Nc1ccc2c(c1)OCO2)c1cccc2c1C(=O)N(C1CCCCC1)C2 returned Calb biofilm kill 3 and tolC growth inh 0.
COc1cccc(NC(=O)Nc2ccc3c(c2)N(C)C(=O)CS3)c1 was read as Calb biofilm kill 4, PostGolgi yeast -1, PostGolgi ctrl 22, Pyk2 oligo antag -4* and FAK inh 3.
For Cc1ccccc1NC(=O)Nc1cc(S(N)(=O)=O)ccc1C the results were PostGolgi yeast -7, PostGolgi ctrl 26, Pyk2 oligo antag -0.11 and FAK inh 11.
For COc1cccc(-c2nn(C)c3sc(C(=O)Nc4ccc5c(c4)OCCO5)cc23)c1 the results were Calb biofilm kill 7, PostGolgi yeast -2, PostGolgi ctrl 37*, Pyk2 oligo antag -3 and tolC growth inh 12.
Screening O=C(CSc1nnc(-c2ccccc2)n1Cc1ccccc1)NC1CC1 returned Calb biofilm kill -1, PostGolgi yeast -7, PostGolgi ctrl -1, Pyk2 oligo antag -0.37, FAK inh -1 and tolC growth inh -5.
Screening COc1ccc(C2CC(c3cccc(OC)c3OC)n3nnnc3N2)cc1 (centres undefined) returned Calb biofilm kill 8, PostGolgi yeast 4, PostGolgi ctrl 12, Pyk2 oligo antag -0.49 and tolC growth inh 14.
For O=C(Nc1nnc(-c2ccc(F)cc2)o1)c1ccco1 the results were Calb biofilm kill 2 and tolC growth inh 77*.
O=C(COc1ccccc1Cl)NCCCN1CCOCC1 was read as Calb biofilm kill 9, PostGolgi yeast 6, PostGolgi ctrl 16, Pyk2 oligo antag 0.32, FAK inh 8 and tolC growth inh -14.
`Cc1ccc2ccc(S(=O)(=O)n3nc(C)cc3C)cc2c1` gave Calb biofilm kill 4, PostGolgi yeast -8, PostGolgi ctrl 16, Pyk2 oligo antag 4.1, FAK inh 2 and tolC growth inh 78*.
`O=C(O)c1ccc(S(=O)(=O)NC2CCCCC2)cc1` gave Calb biofilm kill 9, PostGolgi yeast -9, PostGolgi ctrl -11, Pyk2 oligo antag 1.8, FAK inh -2 and tolC growth inh 4.
O=C(COC(=O)C12CC3CC(CC(C3)C1)C2)Nc1ncc(Cl)cc1Cl was read as PostGolgi yeast -2, PostGolgi ctrl 21, Pyk2 oligo antag -0.24 and FAK inh -2.
COc1ccc(NC(=O)/C(Cl)=C(/Cl)S(=O)Cc2ccccc2)cn1 (centres undefined) was read as Calb biofilm kill -3, PostGolgi yeast 107*, PostGolgi ctrl 80*, Pyk2 oligo antag -0.07 and FAK inh -3.
Screening CCc1nc(SCC(=O)c2ccc(Cl)s2)c2oc3ccccc3c2n1 returned Calb biofilm kill 14, PostGolgi yeast -2, PostGolgi ctrl 22, Pyk2 oligo antag -1 and FAK inh -8.
For Cc1cc(NC(=O)CCCS(=O)(=O)c2nc(-c3cccs3)cc(C(F)(F)F)n2)no1 the results were PostGolgi yeast 13, PostGolgi ctrl 35*, Pyk2 oligo antag -0.09, FAK inh 4 and tolC growth inh 4.
Brc1cccc(-c2nc(-c3ccncc3)no2)c1 was read as Calb biofilm kill 2, PostGolgi yeast 13, PostGolgi ctrl 43*, Pyk2 oligo antag 1.2 and tolC growth inh -1.
Screening FC(F)(F)c1cccc(OCCOCCn2cncn2)c1 returned Calb biofilm kill 9, PostGolgi yeast -1, PostGolgi ctrl -3, Pyk2 oligo antag -0.38, FAK inh -1 and tolC growth inh -11.
For O=C(c1cc(-c2ccc(O)cc2)on1)N1CCc2ccccc2C1 the results were Calb biofilm kill 10, PostGolgi yeast 5, PostGolgi ctrl 28, FAK inh 2 and tolC growth inh 21.
NC(=O)[C@H]1CC2(CC(c3cccc(NC(=O)c4ccccc4)c3)=NO2)CN1C(=O)[C@H]1CCC(=O)N1 (some centres undefined) was read as PostGolgi yeast 4, PostGolgi ctrl 4 and FAK inh -3.
O=C1CC(N2CCC(Cc3ccccc3)CC2)C(=O)N1CCc1ccccc1 (centres undefined) was read as Calb biofilm kill 3, PostGolgi yeast -3, PostGolgi ctrl 23, Pyk2 oligo antag -1.3 and FAK inh 0.
`N=c1c2c(-c3ccccc3)c(-c3ccccc3)n(Cc3ccco3)c2ncn1Cc1ccccc1` gave Calb biofilm kill 43*, PostGolgi yeast 75*, PostGolgi ctrl 34*, Pyk2 oligo antag -0.17 and FAK inh 8.
`COc1ccc(N2Cc3cccc(C(=O)O)c3C2=O)cc1` gave Calb biofilm kill 12, PostGolgi yeast -5, PostGolgi ctrl 4, FAK inh 9 and tolC growth inh -9.
Screening Cn1c(=O)n(C/C=C/c2ccccc2)c(=O)c2c1nc1n2CCCN1Cc1ccccc1 returned Calb biofilm kill 3, PostGolgi yeast -1, PostGolgi ctrl 32*, Pyk2 oligo antag -0.21, FAK inh 1 and tolC growth inh 24.
For COc1ccc(-c2[nH]ncc2/C=C(/C#N)C(=O)NC2CCCCCC2)cc1 the results were PostGolgi yeast 10, PostGolgi ctrl 50*, Pyk2 oligo antag -2 and FAK inh 8.
For CCCOc1ccc(C2=NNC(c3cccs3)=Nc3ccc(OC)cc32)cc1 the results were Calb biofilm kill 4, Pyk2 oligo antag 0.97 and FAK inh -2.
Cc1ccc(C2=NN3C(C(=O)c4ccccc4)Oc4ccccc4C3C2)cc1 (centres undefined) was read as PostGolgi yeast 12, PostGolgi ctrl 50*, Pyk2 oligo antag -0.84 and FAK inh -2.
